TRPML3 agonist = agonists of human TRPML3 channel. activation, % at 3 µM. 220,000 compounds, 0.29% hits. HEK293 TRPML3-YFP, Fluo-8 calcium fluorescence; 100% = the carbachol control signal. Q8TDD5;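 active means activation above its plate's cutoff, the mean activation of the plate's test wells plus 3 SD, cut at about 12% in these data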;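 further: 0% = DMSO only wells and 100% = carbachol wells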
Target sequence (Q8TDD5 whole entry, looked up): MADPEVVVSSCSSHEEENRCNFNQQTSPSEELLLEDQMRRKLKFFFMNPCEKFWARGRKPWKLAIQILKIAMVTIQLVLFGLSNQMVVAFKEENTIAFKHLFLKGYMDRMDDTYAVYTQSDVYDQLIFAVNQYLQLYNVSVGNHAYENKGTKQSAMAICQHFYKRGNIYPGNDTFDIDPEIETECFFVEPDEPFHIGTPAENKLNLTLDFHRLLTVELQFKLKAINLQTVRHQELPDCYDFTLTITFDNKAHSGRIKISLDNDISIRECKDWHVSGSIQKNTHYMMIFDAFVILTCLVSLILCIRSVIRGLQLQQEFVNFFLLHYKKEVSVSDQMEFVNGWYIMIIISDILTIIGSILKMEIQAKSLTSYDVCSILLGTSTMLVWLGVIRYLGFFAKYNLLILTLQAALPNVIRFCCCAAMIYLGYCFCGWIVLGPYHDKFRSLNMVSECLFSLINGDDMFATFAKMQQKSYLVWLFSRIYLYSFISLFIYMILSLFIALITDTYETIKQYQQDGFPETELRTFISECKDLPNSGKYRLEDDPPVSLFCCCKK
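Test system: HEK293 cells stably carrying human TRPML3-YFP; Doses: single dose, 3 µM final nominal compound, 0.3% DMSO final; Schedule: dye loading 1 h 37 °C then 30 min ambient, 125 s read; Technique: Fluo-8 calcium fluorescence; Benchmarks: high control carbachol 87 µM, low control DMSO.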
CHO-K1 Ca PAM = M1 PAM counterscreen hit in parental CHO-K1 cells; activation, % at 3 µM; ATP EC20, Fluo-8 calcium fluorescence; 0% at ATP EC20, 100% at ATP max; 360,000 compounds, 0.02% hits;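 active means activation above the run cutoff, the mean activation of all test compounds plus 3 SD, cut at about 40% in these data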;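 further: peak over basal fluorescence ratio in a 140 s read after ATP addition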
TRPN1 ag = agonists of zebrafish TRPN1 channel; HEK293 zebrafish TRPN1-YFP, Fluo-8 calcium fluorescence; 100% = response to 87 µM carbachol; activation, % at 3 µM; 220,000 compounds, 0.18% hits;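 active means activation above its plate's cutoff, the mean activation of test wells on that plate plus 3 SD, cut at about 19% in these data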;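 further: 0% = DMSO alone and 100% = 87 µM carbachol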
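Material – zebrafish TRPN1-YFP in HEK293 cells · Doses – 3 µM single point · Schedule – dye 1 h 37 °C plus 30 min RT · Signal – Fluo-8 calcium fluorescence, excitation 470-495 nm, emission 515-575 nm · Read-out – % activation versus carbachol response · Control set – carbachol high, DMSO low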
CHO-K1 Ca antag = nonselective inhibitor or artifact in parental CHO-K1 cells; ATP-induced calcium, Fluo-8 fluorescence; inhibition, % at 3 µM; 360,000 compounds, 0.6% hits;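 active means inhibition above a per-plate cutoff, the plate's mean sample inhibition plus 3 SD, cut at about 24% in these data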;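 further: 0% = DMSO plus EC80 ATP and 100% = DMSO alone without ATP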
M1 ag parental = counter-screen for M1 agonists: effect in parental CHO-K1 cells | Fluo-8 calcium fluorescence; scaled to maximal ATP response, vehicle zero | activation, % at 3 µM | 360,000 compounds, 0.48% hits; in the data active means activation above about 15%;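 further: untransfected CHO-K1 host cells lacking M1 receptor as counterscreen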
An asterisk follows results filed as active; / = no result given. Sampled rows, rich in hits. Any-hit rate of the full collection: about 1.2%.

SMILES	TRPML3 agonist	CHO-K1 Ca PAM	TRPN1 ag	CHO-K1 Ca antag	M1 ag parental
COc1cc(C2NC(=O)c3ccccc3O2)ccc1OC(C)C (centres undefined)	/	-10	/	25*	-1
Cc1ccc(C(=O)NNC(=O)c2ccc(NC(=O)C(C)(C)C)cc2)cc1	/	2	/	4	15*
CCC(=O)c1ccc(OCC(=O)Nc2cccc(S(=O)(=O)N3CCCCCC3)c2)cc1	/	-15	/	36*	18*
CC1=C(C(=O)N2CCCCCC2)CC(CC(=O)NCCc2ccccn2)C(=O)N1CCCN1CCCC1=O (centres undefined)	/	10	/	-8	3
COc1ccc(Cl)cc1C1=NOC2(CCC2)C(=O)N1Cc1cccc(C#N)c1	/	14	/	-7	1
CN1OC[C@@H]2CN(C(=O)c3cccc4ccccc34)[C@H](c3ccccc3Br)C[C@@H]21	/	4	/	13	0
CC(Sc1ncn[nH]1)C(=O)c1c(N)n(C)c(=O)n(C)c1=O (centres undefined)	/	-2	/	5	0
COc1ccc(-c2nc3c(C)cc(Br)cn3c2Cc2ccc(C)cc2)cc1OC	/	-8	/	-7	0
CCCC(=O)NC(=S)Nc1ccc(NC(=O)c2cccs2)cc1	1	16	1	-2	1
CCOC(=O)/C(C#N)=C/C=C1/C=CC=CN1C	1	17	0	-8	2
O=C1c2ccccc2C(=O)c2c1cccc2N1CCCC1	0	-4	-1	4	-1
C=CCOc1ccccc1CN(CCc1ccccc1)C(=O)c1cccc(S(C)(=O)=O)c1	/	8	/	-5	16*
O=C(Nc1ccccc1[N+](=O)[O-])OCC=Cc1ccccc1	/	3	/	-3	-1
CC(C)(C)OC(=O)N1CCc2onc(-c3ccc(N)cc3)c2C1=O	/	23	/	-12	1
CCc1nc2c(OCc3ccc(Cl)cc3)cccn2c1N(C=O)Cc1ccccc1	/	15	/	-19	1
COc1ccc(C(O)c2nc(-c3ccc(N(C)C)cc3)cs2)cc1 (centres undefined)	/	-8	/	8	24*
OC(c1ccccc1)(c1nc(-c2ccc(F)c(Cl)c2)cs1)C(F)(F)F (centres undefined)	/	-6	/	-3	0
CCCCn1c(N)c(N(CC(C)C)C(=O)CCCc2cccs2)c(=O)[nH]c1=O	/	-19	/	26*	-1
Cc1ccc(-c2nc3ncccc3o2)cc1NC(=O)c1cccs1	1	-14	1	26*	0
COc1ccc(C(=O)NN2C(=O)C3CCC(C)(C2=O)C3(C)C)cc1 (centres undefined)	1	19	1	-20	1
O=C(CN1C(=O)c2ccccc2S1(=O)=O)N1CCc2ccccc2C1	0	-9	1	25*	0
O=C(CCc1nc(-c2ccccc2F)no1)Nc1ccc(Oc2ccccc2)cc1	0	-3	4	24*	8
O=C(O)c1cc(Br)ccc1NS(=O)(=O)c1cccc2nsnc12	/	-25	/	27*	-1
O=S1(=O)C[C@H](N2CCN(CCO)CC2)[C@@H](COCc2ccccc2)N1	/	19	/	18	2
CC(C)(C)c1ccc(NC(=O)Nc2ccc(F)cc2)cc1	9	-5	18	36*	16*
SMILES	TRPML3 agonist	CHO-K1 Ca PAM	TRPN1 ag	CHO-K1 Ca antag	M1 ag parental
CCC(=O)N1CCc2cc(S(=O)(=O)CCC(=O)Nc3ccc(F)c(F)c3)ccc21	1	-8	0	35*	0
CCN(CC)CCNc1ccc(CO)c2oc3ccccc3c(=O)c12	/	-3	/	-11	0
COc1cc(CN2CC(=O)N(c3ccc(C)c(Cl)c3)C2=S)cc(OC)c1OC	/	-5	/	-3	1
CCN1C(=NCCN2CCOCC2)N[C@@H](c2ccccc2)C(C(=O)OC)=C1C	/	-21	/	26*	-1
Cc1ccc(-c2nc3ccc(C)cn3c2CC2CCCCC2)cc1	/	7	/	-8	0
Cc1ccccc1-c1nc2ccccc2c(=O)o1	/	-11	/	36*	-1
Cc1cc(F)ccc1-c1cc(C(=O)NCc2ccc(C(F)(F)F)cc2)[nH]n1	/	26	/	3	16*
Cn1c2[n+](c3ccc(Cl)cc3c1=O)Cc1ccccc1-2	0	5	0	4	16*
C[C@@H]1CC[C@]2(C(=O)O[C@@H]3O[C@H](CO)[C@@H](O)[C@H](O)[C@H]3O)CC[C@]3(C)C(=CCC4[C@@]5(C)CC[C@H](O[C@@H]6OC[C@H](O)[C@H](O[C@@H]7O[C@H](CO)[C@@H](O)[C@H](O)[C@H]7O)[C@H]6O)C(C)(C)C5CC[C@]43C)C2[C@]1(C)O (some centres undefined)	/	2	/	-10	1
CC(Sc1nnc(N)s1)C(=O)c1c(N)n(C)c(=O)n(C)c1=O (centres undefined)	/	0	/	14	18*
O=C(c1cccc(Cl)c1)N1CCN(Cc2ccncc2)CC1	0	-9	1	25*	0
CN(c1ccc(OCC(=O)OCc2nnc(-c3ccccc3)o2)cc1)S(=O)(=O)c1ccc(Cl)cc1	/	17	/	0	1
CCCCn1nnnc1C(c1ccccc1)N1CCN(c2cccc(C)c2C)CC1 (centres undefined)	/	10	/	-19	1
Cc1ccccc1NC(=O)c1ccc(F)c(S(=O)(=O)N2CCCCC2)c1	2	0	4	2	19*
O=C(c1ccc(S(=O)(=O)Cc2cc(F)ccc2F)c([N+](=O)[O-])c1)N1CCOCC1	/	11	/	3	1
Cn1c(=O)c2c(nc(CN3CCN(CCO)CC3)n2Cc2ccccc2Cl)n(C)c1=O	/	-3	/	-3	0
COc1cccc(CNc2ccc(C)c(Cl)c2)c1	0	5	0	1	17*
N/C(=N\OC(=O)c1ccc(Cl)cc1)c1ccccn1	0	-6	0	-1	0
CC1CCC(NS(=O)(=O)c2ccc(N3CCCC3=O)cc2)CC1 (centres undefined)	/	-24	/	23	20*
CN(C(=O)CCc1nnc(-c2ccc(-c3ccccc3)cc2)o1)C1CCOCC1	/	-6	/	2	17*
CC1CCN(c2ccc3c(c2)S(=O)(=O)c2cccc(C(=O)NC[C@@H]4CCCO4)c2C3=O)CC1	/	-7	/	10	12
COc1ccccc1NS(=O)(=O)c1ccc(C)c(C(=O)NCCCN2CCCC2=O)c1	/	-3	/	31*	-1
O=[N+]([O-])c1ccc(CSc2nc3ccccc3o2)cc1	-1	-8	-2	11	-1
Cc1n[nH]c(=S)n1/N=C/c1ccc(OCc2ccc(Cl)cc2)cc1	-1	-8	0	25*	0
COc1ccc(C(C)=O)cc1COC(=O)CNC(=O)c1ccc(F)cc1	0	5	1	0	2
COc1ccc(N=Cc2c(O)cc(C)oc2=O)cc1	1	1	2	16	16*
